In ChEMBL document CHEMBL4052597, “Symmetrically Substituted Xanthone Amphiphiles Combat Gram-Positive Bacterial Resistance with Enhanced Membrane Selectivity” (J Med Chem, 2017) one finds MIC, Activity and Ratio data, which are given here for 7 compounds.

Test [1] relates to Staphylococcus aureus. The experiment in a line: Antibacterial activity against methicillin-resistant Staphylococcus aureus DM 9808R after 24 hrs by two fold dilution assay. Format: functional. The method, boiled down:
(§1)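 CLSI broth macrodilution in cation-adjusted Mueller-Hinton broth. Compounds were dissolved in DMF and diluted in PBS to a 1000 µg/mL stock, then serially 2-fold diluted in CA-MHB. The inoculum came from colonies on 18-20 h TSA plates (direct colony suspension), adjusted to ~5×10^5 CFU/mL. Incubation was 24 h at 35 °C. MIC is the lowest concentration with no visible growth versus control. Biological replicates.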

For test [2], the system named is Staphylococcus aureus. The experiment in a line: Antibacterial activity against methicillin-resistant Staphylococcus aureus DM 21455 after 24 hrs by two fold dilution assay. Format: functional. Particulars: DM 21455, 24 h. Summed up:
as §1

For test [3], the system named is Staphylococcus aureus. As to the kind of experiment: Antibacterial activity against Staphylococcus aureus DM 4001R after 24 hrs by two fold dilution assay. Format: functional. The method, boiled down:
as §1

For test [4], the system named is Lipid bilayer. The experiment in a line: Induction of membrane damage in DOPC/cholesterol large unilamellar vesicles assessed as calcein leakage at compound to lipid ratio of 1:16 after 1 hr by fluorescence assay relative to control. Summed up:
(§2)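 100 nm calcein-loaded LUVs made by film hydration; lipid content set by total phosphorus assay. DOPC/cholesterol (3:1, w/w) mimics mammalian and DOPE/DOPG (3:1, w/w) bacterial membranes. Compound in DMF added at lipid-to-compound ratio 16 (6.25 µM compound), final DMF limited to 0.5%. Fluorescence monitored at ex 490/em 520 nm for 1 hour; replicated.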

In test [5] the test system is Lipid bilayer. The experiment in a line: Induction of membrane damage in DOPE/DOPG large unilamellar vesicles assessed as calcein leakage at compound to lipid ratio of 1:16 after 1 hr by fluorescence assay relative to control. Summed up:
as §2

In another test the test system is Bacillus cereus. The experiment in a line: Antibacterial activity against Bacillus cereus ATCC 11778 after 24 hrs by two fold dilution assay. Format: functional. Particulars: ATCC 11778, 24 h. Summed up: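 Broth macro-dilution per CLSI in cation-adjusted Mueller-Hinton broth; compounds dissolved in DMF, diluted in PBS to 1000 µg/mL stock, then serial 2-fold dilutions in CA-MHB in tubes. Inoculum from 18-20 h TSA colonies (direct colony suspension), adjusted to about 5× 10^5 CFU/mL. MIC read after 24 h at 35 °C as lowest concentration with no visible growth; biological replicates.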

Test [6] deals with Staphylococcus aureus. As to the kind of experiment: Disruption of membrane in Staphylococcus aureus isolate DM4001R assessed as increase in ATP leakage at 4 times MIC after 1 hr by ATP bioluminescent assay relative to control. Format: functional. Summed up:
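S. aureus DM4001 grown to exponential phase, washed three times in 20 mM PBS (pH 7), resuspended to OD600 0.2. Compound added, suspensions held 1 hour at 37 °C, then centrifuged. Supernatant mixed with luciferase/luciferin enzyme mix; extracellular ATP quantified by luminescence. Replicated.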

For test [7], the system named is Staphylococcus aureus. The experiment in a line: Disruption of cytoplasmic membrane in Staphylococcus aureus isolate DM4001R at 2 times MIC after 3000 secs by SYTOX green dye based fluorescence assay. Format: functional. Summed up:
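Clinical S. aureus isolate DM4001R incubated with SYTOX Green plus compound; membrane permeabilization read as increased fluorescence intensity. Measurements replicated.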

Test [8] deals with Staphylococcus aureus. As to the kind of experiment: Ratio of MIC for Staphylococcus aureus ATCC 29213 after and before 15 serial passages. Format: functional.
The subject of test [9] is Staphylococcus aureus. As to the kind of experiment: Antibacterial activity against Staphylococcus aureus ATCC 700699 infected in C57BL6 mouse cornea assessed as decrease in number of viable bacteria at 0.5% administered topically at 2 hrs interval for 4 times starting on day 1 post infection measured post last dose relative to control. Format: functional, Mu50.

≈ marks a conversion by molar mass, not a printed value. Calls of active or inactive are those of the source. No cut-off for these calls is given here. Peptide text beside a SMILES is read from it.

Broadly, the MIC is the lowest concentration that inhibits growth of the organism. Read a low MIC as a more susceptible organism. On to `COC(=O)[C@H](CCCCN)NC(=O)COc1cc(OCC=C(C)C)cc2oc3cc(OCC=C(C)C)cc(OCC(=O)N[C@@H](CCCCN)C(=O)OC)c3c(=O)c12`, for which the MIC in the test on Staphylococcus aureus [1] was found to be 12.5 µg/mL (≈ 15.7 µM); in the test with Staphylococcus aureus [2], 6.25 µg/mL (≈ 7.84 µM); against Staphylococcus aureus [3], 12.5 µg/mL (≈ 15.7 µM); with Bacillus cereus, 6.25 µg/mL (≈ 7.84 µM). Further, the Activity in the test with Lipid bilayer [4] was less than 20%; in the test with Lipid bilayer [5] it was 48.2%; in the test with Staphylococcus aureus [6], 106.7%. Moreover, the outcome in the test on Staphylococcus aureus [7] was Active.

Take `COC(=O)[C@H](CCCNC(=N)N)NC(=O)[C@H](CCCNC(=N)N)NC(=O)COc1cc(OC/C=C(\C)CCC=C(C)C)cc2oc3cc(OC/C=C(\C)CCC=C(C)C)cc(OCC(=O)N[C@@H](CCCNC(=N)N)C(=O)N[C@@H](CCCNC(=N)N)C(=O)OC)c3c(=O)c12`: the MIC in the test on Staphylococcus aureus [1], against Staphylococcus aureus [2], in the test with Staphylococcus aureus [3] and in the test with Bacillus cereus was 25 µg/mL (≈ 19.2 µM) throughout.

For the compound `CCCCN(CCCC)CCCNC(=O)COc1cc(OCC=C(C)C)cc2oc3cc(OCC=C(C)C)cc(OCC(=O)NCCCN(CCCC)CCCC)c3c(=O)c12`, the MIC in the test with Staphylococcus aureus [1] is 3.13 µg/mL (≈ 3.69 µM); against Staphylococcus aureus [2], 3.13 µg/mL (≈ 3.69 µM); in the test on Staphylococcus aureus [3], 3.13 µg/mL (≈ 3.69 µM); against Bacillus cereus it was 6.25 µg/mL (≈ 7.36 µM).

With `COC(=O)[C@H](CCCNC(=N)N)NC(=O)COc1cc(OC/C=C(\C)CCC=C(C)C)cc2oc3cc(OC/C=C(\C)CCC=C(C)C)cc(OCC(=O)N[C@@H](CCCNC(=N)N)C(=O)OC)c3c(=O)c12`, the MIC in the test on Staphylococcus aureus [1] is 50 µg/mL (≈ 50.5 µM); in the test with Staphylococcus aureus [2], more than 50 µg/mL; with Staphylococcus aureus [3] it was 25 µg/mL (≈ 25.3 µM); in the test with Bacillus cereus, more than 50 µg/mL.

With `CCn1cc(C(=O)O)c(=O)c2cc(F)c(N3CCNCC3)cc21` [NORFLOXACIN], the Ratio in the test on Staphylococcus aureus [8] worked out at 128.

On to `CC[C@H](C)[C@H](NC(=O)CN)C(=O)NCC(=O)N[C@@H](CCCCN)C(=O)N[C@@H](Cc1ccccc1)C(=O)N[C@@H](CC(C)C)C(=O)N[C@@H](CCCCN)C(=O)N[C@@H](CCCCN)C(=O)N[C@@H](C)C(=O)N[C@@H](CCCCN)C(=O)N[C@@H](CCCCN)C(=O)N[C@@H](Cc1ccccc1)C(=O)NCC(=O)N[C@@H](CCCCN)C(=O)N[C@@H](C)C(=O)N[C@@H](Cc1ccccc1)C(=O)N[C@H](C(=O)N[C@@H](CCCCN)C(=O)N[C@H](C(=O)N[C@@H](CC(C)C)C(=O)N[C@@H](CCCCN)C(=O)N[C@@H](CCCCN)C(=O)O)[C@@H](C)CC)C(C)C` (H-GIGKFLKKAKKFGKAFVKILKK-OH), for which the MIC in the test with Staphylococcus aureus [1] was found to be 25 µg/mL (≈ 10.1 µM); against Staphylococcus aureus [2], 12.5 µg/mL (≈ 5.04 µM); in the test with Staphylococcus aureus [3], 12.5 µg/mL (≈ 5.04 µM); in the test on Bacillus cereus, 12.5 µg/mL (≈ 5.04 µM). In addition, the Activity with Staphylococcus aureus [9] stood at 93.3%.

With `CC(C)=CCOc1cc(OCC(=O)N[C@@H](CCCNC(=N)N)C(N)=O)c2c(=O)c3c(OCC(=O)N[C@@H](CCCNC(=N)N)C(N)=O)cc(OCC=C(C)C)cc3oc2c1`, the MIC against Staphylococcus aureus [1] was 6.25 µg/mL (≈ 7.59 µM); with Staphylococcus aureus [2] it was 6.25 µg/mL (≈ 7.59 µM); in the test on Staphylococcus aureus [3], 12.5 µg/mL (≈ 15.2 µM); in the test with Bacillus cereus it was 12.5 µg/mL (≈ 15.2 µM).
